≈ marks a conversion by molar mass, not a printed value.
Key:
Pseudomonas aeruginosa [1] = test: Antibacterial activity against Pseudomonas aeruginosa ATCC 27853 after 24 hrs by macrobroth dilution method; assay type: functional
How it was run: (§1)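 Broth macrodilution was run following CLSI methodology against ATCC reference strains and clinical isolates from the Canadian Intensive Care Unit (CAN-ICU) study, with Gram-positive and Gram-negative organisms tested. The value is the minimum inhibitory concentration, reported in μg/mL.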

Streptococcus pneumoniae = test: Antibacterial activity against Streptococcus pneumoniae ATCC 49619 after 24 hrs by macrobroth dilution method; assay type: functional; how it was run: as §1
[2] = test system: Staphylococcus epidermidis; test: Antibacterial activity against Staphylococcus epidermidis […] after 24 hrs by macrobroth dilution method; assay type: functional; how it was run: as §1
Klebsiella pneumoniae = test: Antibacterial activity against Klebsiella pneumoniae ATCC 13883 after 24 hrs by macrobroth dilution method; details: ATCC 13883, 24 h
Pseudomonas aeruginosa [3] = test: Antibacterial activity against Pseudomonas aeruginosa CAN-ICU 62308 after 24 hrs by macrobroth dilution method; assay type: functional; how it was run: as §1
Acinetobacter baumannii = test: Antibacterial activity against Acinetobacter baumannii CAN-ICU 63169 after 24 hrs by macrobroth dilution method; assay type: functional; how it was run: as §1
Escherichia coli [4] = test: Antibacterial activity against Escherichia coli CAN-ICU 63074 after 24 hrs by macrobroth dilution method; assay type: functional; how it was run: as §1
Escherichia coli [5] = test: Antibacterial activity against gentamicin-resistant Escherichia coli ATCC 6174 after 24 hrs by macrobroth dilution method; assay type: functional
How it was run: (§2)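 Reference strains from the American Type Culture Collection were tested by broth macrodilution following CLSI methodology. The read-out was the minimum inhibitory concentration, reported in μg/mL. The same method was used for the Gram-positive and Gram-negative organisms.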

Staphylococcus aureus [6] = test: Antibacterial activity against Staphylococcus aureus ATCC 29213 after 24 hrs by macrobroth dilution method; assay type: functional; how it was run: as §2
[7] = test system: Staphylococcus epidermidis; test: Antibacterial activity against methicillin-resistant Staphylococcus epidermidis ATCC 14990 after 24 hrs by macrobroth dilution method; assay type: functional
[8] = test system: Stenotrophomonas maltophilia; test: Antibacterial activity against Stenotrophomonas maltophilia CAN-ICU 62585 after 24 hrs by macrobroth dilution method; assay type: functional; how it was run: as §1
Escherichia coli [9] = test: Antibacterial activity against Escherichia coli ATCC 25922 after 24 hrs by macrobroth dilution method; assay type: functional; how it was run: as §2
Staphylococcus aureus [10] = test: Antibacterial activity against methicillin-resistant Staphylococcus aureus ATCC 33592 after 24 hrs by macrobroth dilution method; assay type: functional; how it was run: as §2

| Compound | MIC (Pseudomonas aeruginosa [1]; ATCC 27853, 24 h) [µg/mL] | MIC (Streptococcus pneumoniae; ATCC 49619, 24 h) [µg/mL] | MIC [2] [µg/mL] | MIC (Klebsiella pneumoniae) [µg/mL] | MIC (Pseudomonas aeruginosa [3]; CAN-ICU 62308, 24 h) [µg/mL] | MIC (Acinetobacter baumannii; CAN-ICU 63169, 24 h) [µg/mL] | MIC (Escherichia coli [4]; CAN-ICU 63074, 24 h) [µg/mL] | MIC (Escherichia coli [5]; ATCC 6174, 24 h) [µg/mL] | MIC (Staphylococcus aureus [6]; ATCC 29213, 24 h) [µg/mL] | MIC ([7]; ATCC 14990, 24 h) [µg/mL] | MIC ([8]; CAN-ICU 62585, 24 h) [µg/mL] | MIC (Escherichia coli [9]; ATCC 25922, 24 h) [µg/mL] | MIC (Staphylococcus aureus [10]; ATCC 33592, 24 h) [µg/mL] | other results |
| --- | --- | --- | --- | --- | --- | --- | --- | --- | --- | --- | --- | --- | --- | --- |
| NC[C@@H]1O[C@H](O[C@H]2[C@@H](OC(=O)Nc3ccccc3)[C@H](O[C@@H]3[C@@H](OC(=O)Nc4ccccc4)[C@H](N)C[C@H](N)[C@H]3O[C@H]3O[C@H](CN)[C@@H](OC(=O)Nc4ccccc4)[C@H](OC(=O)Nc4ccccc4)[C@H]3N)O[C@@H]2COC(=O)Nc2ccccc2)[C@H](N)[C@@H](OC(=O)Nc2ccccc2)[C@@H]1OC(=O)Nc1ccccc1.O=C(O)C(F)(F)F | 256 | 16 | 0.5 | 256 | 128 | 32 | 16 | 16 | 1 | 0.5 | 4 | 32 | 1 |  |
| NCC[C@H](O)C(=O)N[C@@H]1C[C@H](N)[C@@H](O[C@H]2O[C@H](CN)[C@@H](O)[C@H](O)[C@H]2O)[C@H](O)[C@H]1O[C@H]1O[C@H](CO)[C@@H](O)[C@H](N)[C@H]1O [AMIKACIN] | 4 (≈ 6.83 µM) | 8 (≈ 13.7 µM) | 1 (≈ 1.71 µM) | 0.5 (≈ 0.854 µM) | 128 (≈ 219 µM) | 128 (≈ 219 µM) | 32 (≈ 54.6 µM) | 2 (≈ 3.42 µM) | 4 (≈ 6.83 µM) | 2 (≈ 3.42 µM) | > 512 | 4 (≈ 6.83 µM) | 8 (≈ 13.7 µM) |  |
| CN(C)c1ccc(NC(=O)OC[C@H]2O[C@H](O[C@@H]3[C@@H](OC(=O)Nc4ccc(N(C)C)cc4)[C@H](O[C@H]4O[C@H](CN)[C@@H](OC(=O)Nc5ccc(N(C)C)cc5)[C@H](OC(=O)Nc5ccc(N(C)C)cc5)[C@H]4OC(=O)Nc4ccc(N(C)C)cc4)[C@@H](N)C[C@H]3N)[C@H](OC(=O)Nc3ccc(N(C)C)cc3)[C@@H](N)[C@@H]2OC(=O)Nc2ccc(N(C)C)cc2)cc1.O=C(O)C(F)(F)F | > 256 | > 256 | 16 | > 256 | 256 | > 256 | 256 | 256 | 16 | 32 | > 256 | 256 | 32 |  |
| GENTAMICIN |  |  | 0.25 |  |  |  |  |  |  |  |  |  |  | MIC (Pseudomonas aeruginosa [1]): 8 µg/mL; MIC (Streptococcus pneumoniae): 4 µg/mL; MIC (Pseudomonas aeruginosa [3]): 128 µg/mL; MIC (Acinetobacter baumannii): 128 µg/mL; MIC (Escherichia coli [4]): 8 µg/mL; MIC (Escherichia coli [5]): 128 µg/mL; MIC (Staphylococcus aureus [6]): 1 µg/mL; MIC [7]: 32 µg/mL; MIC [8]: > 512 µg/mL; MIC (Escherichia coli [9]): 1 µg/mL; MIC (Staphylococcus aureus [10]): 2 µg/mL |
| NC[C@@H]1O[C@@H](O[C@H]2[C@H](O)[C@@H](O[C@H]3O[C@H](CO)[C@@H](O)[C@H](N)[C@H]3O)[C@H](N)C[C@@H]2N)[C@@H](O)[C@H](O)[C@H]1O [KANAMYCIN A] | > 512 | 8 (≈ 16.5 µM) | 2 (≈ 4.13 µM) | 1 (≈ 2.06 µM) | > 512 | 32 (≈ 66 µM) | 32 (≈ 66 µM) | 16 (≈ 33 µM) | 4 (≈ 8.26 µM) | 128 (≈ 264 µM) | > 512 | 8 (≈ 16.5 µM) | > 512 |  |
| NC[C@@H]1O[C@H](O[C@H]2[C@@H](O)[C@H](O[C@@H]3[C@@H](O)[C@H](N)C[C@H](N)[C@H]3O[C@H]3O[C@H](CN)[C@@H](O)[C@H](O)[C@H]3N)O[C@@H]2CO)[C@H](N)[C@@H](O)[C@@H]1O [FRAMYCETIN] | 512 (≈ 833 µM) | 32 (≈ 52.1 µM) | 0.25 (≈ 0.407 µM) | 1 (≈ 1.63 µM) | 512 (≈ 833 µM) | 64 (≈ 104 µM) |  | 8 (≈ 13 µM) | 1 (≈ 1.63 µM) | 0.5 (≈ 0.813 µM) | > 512 | 4 (≈ 6.51 µM) | 256 (≈ 416 µM) |  |

Reference: ChEMBL document CHEMBL1158537, “Antibacterial activities of aminoglycoside antibiotics-derived cationic amphiphiles. Polyol-modified neomycin B-, kanamycin A-, amikacin-, and neamine-based amphiphiles with potent broad spectrum antibacterial activity” (2010)
